An excerpt weighted towards active compounds, which were near 11% of everything screened.
M1 antag: M1 muscarinic receptor (rat) antagonism; 3.4% of 64,000 active; P08482; AID 628; B-score at 10 µM; CHO-M1 cells, Fluo-4 calcium, ACh EC80 antagonist mode; stronger effect = lower value;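 active = calcium fluorescence response, raw or row-and-column corrected B-score, differing from the plate sample mean either way at a set confidence level, mostly lower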
S1P3 agonist: S1P3 (human) receptor agonism. S1P3 NFAT-BLA reporter cells, FRET ratio; relative to 1 µM S1P, basal subtracted. Q99500. 0.1% of 60,000 active. activation, % at 4.5 µM. AID 373;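 active = activation above the screen-wide mean plus 3 SD, cut at about 4.5% in these data, passing the limit was not always enough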
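Material: Human S1P3 NFAT-BLA reporter CHO cells | Incubation: Overnight plating, 4 h compound 37 °C, 2 h substrate RT | Signal: FRET β-lactamase substrate fluorescence, excitation 405 nm, 460/535 nm emission ratio, background-subtracted | Compound: 4.5 µM final, single dose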
M1 ag: activates the M1 muscarinic receptor; CHO-M1 cells, Fluo-4 calcium fluorescence, agonist mode; stronger effect = higher value; B-score at 10 µM; 3% of 64,000 active;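 active = fluorescence rise, raw or as B-score row- and column-corrected plate score, outside the 99.7% band of its plate's samples, either direction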
D1 mod: allosterically modulates the human D1 dopamine receptor | B-score at 10 µM | HEK293 D1, CRE-luciferase, dopamine EC30 potentiation; actives deviate in either direction | P21728 | 5.9% of 58,000 active;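 active = luminescence count or its row- and column-corrected plate score outside the 99.7% band of the plate's sample wells, on either side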
Target sequence (P21728 whole entry, looked up): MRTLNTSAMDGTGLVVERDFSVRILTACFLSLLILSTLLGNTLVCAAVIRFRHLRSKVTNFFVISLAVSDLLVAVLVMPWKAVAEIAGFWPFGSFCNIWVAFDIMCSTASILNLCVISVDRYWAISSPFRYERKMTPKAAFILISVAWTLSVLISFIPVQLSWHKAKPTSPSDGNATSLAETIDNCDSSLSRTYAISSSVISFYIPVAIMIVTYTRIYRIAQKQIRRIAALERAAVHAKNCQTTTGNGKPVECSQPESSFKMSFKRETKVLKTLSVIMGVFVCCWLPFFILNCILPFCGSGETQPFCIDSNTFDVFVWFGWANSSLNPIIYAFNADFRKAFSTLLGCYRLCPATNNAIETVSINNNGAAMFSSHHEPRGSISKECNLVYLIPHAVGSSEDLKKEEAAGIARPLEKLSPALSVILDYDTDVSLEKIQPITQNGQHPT
S1P1 ag-PAM: S1P1 (human) agonism or agonism potentiation; 0.57% of 56,000 active; S1P1 CRE-bla cells, forskolin, beta-lactamase FRET, potentiator mode; S1P1 agonist co-added at EC20, 2 nM; 100% = saturating reference agonist, 0% = basal; P21453; activation, % at 9.5 µM;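 active = activation above a cutoff set at the mean activation of all tested compounds plus 3 SD, cut at about 54% in these data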;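 note: forskolin at 4 µM as EC80 and the EC20 agonist is SEW2871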
M1 ag confirm: confirmation of rat M1 muscarinic receptor agonists; shares compounds with M1 ag; CHO-M1 cells, Fluo-4 calcium fluorescence, agonist mode; actives lie on both sides; fluorescence change (max-min) at 10 µM; 19% of 1,700 active; AID 1488;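 active = fluorescence change differs from the solvent-only DMSO control mean at a set confidence level in both duplicate runs; inconclusive = differs from solvent-only control mean in just one of two runs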;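 note: an EC20 dose of acetylcholine follows compound addition during the same imaging run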
M4 agonist ctr: counter-screen for M1 agonists: activity at rat M4 receptor; CHO M4/Gqi5 cells, Fluo-4 calcium fluorescence, agonist mode; actives lie on both sides; 9% of 1,700 active; AID 1741; shares compounds with M1 ag; fluorescence change (max-min) at 10 µM;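 active = fluorescence change differing from the plate's solvent-only control wells at 99.7% confidence in both duplicates, whether higher or lower; inconclusive = differs from solvent controls in only one of two duplicates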
A number is an active result; – = inactive; ? = inconclusive; · = no result shown.

SMILES	M1 antag	S1P3 agonist	M1 ag	D1 mod	S1P1 ag-PAM	M1 ag confirm	M4 agonist ctr
Cc1cccc(-c2nc(CSCC(=O)N3CCN(c4ccccn4)CC3)c(C)o2)c1	-3.7	–	3.8	–	–	–	?
O=C(NCC1COc2ccccc2O1)C1CCCN(S(=O)(=O)c2cccc3nsnc23)C1 (stereo not given)	–	–	3.17	–	–	?	–
COc1cc2c(cc1OC)C(COc1ccc(F)cc1)N(C(=O)c1ccco1)CC2 (stereo not given)	–	·	7.9	–	·	–	–
O=C(Nc1cccc(NC(=O)c2nccc3ccccc23)c1)c1ccco1	–	–	–	–	–	·	·
CCOC(=O)CSC1=C(C#N)C(c2ccc(Cl)cc2)CC(=O)N1 (stereo not given)	–	–	3	–	–	–	?
Cc1c(Cl)cccc1N1C(=O)CC(N(O)c2ccccc2)C1=O (stereo not given)	–	–	–	–	–	·	·
c1ccn2c(SCc3ccc4c(c3)OCO4)nnc2c1	–	–	–	–	–	·	·
CC(C)NC(=O)CSc1nnc(-c2ccc(S(=O)(=O)N3CCCC3)cc2)n1CC1CCCO1 (stereo not given)	–	–	–	·	–	·	·
COc1ccc(C2(C(=O)N3CCCC3)CCOCC2)cc1OC	–	–	–	–	–	·	·
Cc1nnc(C)n1/N=C/c1cc(Br)cc(Br)c1O	–	–	27	·	–	143	?
O=C(c1c(F)c(F)c(F)c(F)c1F)N1CCc2ccccc21	–	–	–	–	–	·	·
Cc1nc2scc(-c3ccccc3)c2c(=O)n1N	–	–	–	·	–	·	·
CN(C(=O)c1cnc(N2CCN(c3ncccn3)CC2)c2ccccc12)c1ccc(Cl)cc1	–	–	5.32	–	–	–	?
COc1cc2nc(NCC3CCCO3)n3nc(-c4cccnc4)nc3c2cc1OC (stereo not given)	-3.9	–	2.9	–	–	?	–
CCOC(=O)c1ccc(NC(=O)c2cccc(S(=O)(=O)N3CCOCC3)c2)cc1	-2.9	–	10	–	–	–	?
CCn1c(SCC(=O)N2CCOCC2)nc2c(c1=O)SC(C)C2 (stereo not given)	–	–	–	–	–	·	·
COc1ccc2cc3cc(C(=O)NCc4ccc5c(c4)OCO5)oc3nc2c1	–	–	2.1	–	–	?	–
O=C(Cc1ccc(-n2cccc2)cc1)N1CCc2ccccc21	–	–	–	–	–	·	·
COC(=O)c1cc2c(=O)n3ccccc3nc2n(C)c1=N	–	–	–	–	–	·	·
CC(C)Oc1cccc(-c2cc(C(=O)N3CCN(S(C)(=O)=O)CC3)c3ccccc3n2)c1	–	–	3.6	–	–	?	–
CCN(CC)P1(=O)OC(c2cc(OC)c(OC)c(OC)c2)=Nc2c1c(C)nn2-c1ccccc1 (stereo not given)	–	·	4.42	–	·	–	–
CCCCC(=O)Nc1ccc2oc(-c3ccncc3)nc2c1	–	–	2.5	–	·	?	–
O=c1c2cc3c(cc2[nH]c(=S)n1Cc1ccco1)OCO3	–	·	–	–	·	·	·
O=C(Nc1ccc2nc(-c3ccco3)c(-c3ccco3)nc2c1)N1CCCCCC1	-4.6	–	30	-4.5	–	362	?
C=CCN1C(c2ccc(OCC)cc2)=CS/C1=C(\C#N)c1nnc2n1CCCCC2	–	–	6.64	–	–	–	–
SMILES	M1 antag	S1P3 agonist	M1 ag	D1 mod	S1P1 ag-PAM	M1 ag confirm	M4 agonist ctr
COc1ccc(CNC(=O)C2CCCN(S(=O)(=O)c3c(C)nn(C)c3C)C2)cc1 (stereo not given)	–	–	–	–	–	·	·
Cc1cc(NC(=O)c2cnn3c(C(F)F)cc(-c4ccccc4)nc23)no1	–	–	–	–	–	·	·
CCc1nnc(NC(=O)CCC(=O)N2CCN(CCOc3ccc(C)cc3)CC2)s1	–	–	5.1	·	–	–	–
COc1ccc(-n2c(O)c(/C=N/n3cnnc3)c3ccccc3c2=O)cc1	–	–	15	–	–	164	–
COC(=O)C1=C2SC(C)C(=O)N2C(N)=C(C#N)C1c1ccc(OC)c(OC)c1 (stereo not given)	–	–	–	–	–	·	·
COC(=O)c1ccc(-c2ccco2)n1Cc1nc(-c2ccc(OC)c(OC)c2)oc1C	–	–	1.85	–	–	–	–
O=C(c1ccco1)N1CCN(C(=O)C(Sc2ccccc2)c2ccccc2)CC1 (stereo not given)	–	–	3.8	–	–	?	–
O=C1CC(c2ccc(F)c(Br)c2)C2=C(CCCC2=O)N1 (stereo not given)	–	–	–	–	–	·	·
CC(C)OCCCn1c(=N)c(C(N)=S)cc2c(=O)n3ccccc3nc21	–	–	4	·	–	–	?
CCOC(=O)N1CCN(S(=O)(=O)c2ccc(C)cc2)C1c1ccccc1 (stereo not given)	–	·	3.2	–	·	–	–
CCOC(=O)C1CCCN(CC(=O)NC2=Nc3ccccc3N=C(C)C2c2ccccc2)C1 (stereo not given)	–	–	7.4	–	–	-31	–
O=C(Cc1ccccc1)Nc1cccc(-c2nc3ncccc3o2)c1	–	–	–	–	–	·	·
Cc1ccc(-c2csc3nnc(SCC(=O)Nc4cccc(C)n4)n23)cc1	–	–	3.89	–	–	?	–
COc1ccc(S(=O)(=O)Nc2cccc(NC(C)=O)c2)cc1	–	–	–	–	–	·	·
CCc1ccc(OCC(=O)Nc2ncc3c(n2)CC(C)(C)CC3=O)cc1	–	–	–	–	–	·	·
COc1ccc(CCNc2nc(C)nc3c2oc2ccccc23)cc1OC	-2.3	·	18	·	·	–	?
O=C1CC(=O)N(Cc2ccco2)C(=O)N1	–	–	3.01	–	·	?	–
COc1cc(OC)cc(C(=O)Nc2cccc(N3CCCC3)c2)c1	–	–	–	–	–	·	·
CC1CCc2cc(F)cc3c(O)c(C(=O)Nc4cnccn4)c(=O)n1c23 (stereo not given)	–	–	–	–	–	·	·
Cc1ccc(/C=c2\sc3nc(-c4ccccc4Br)nn3c2=O)o1	–	–	–	–	–	·	·
Cc1ccc(S(=O)(=O)N2CCN(S(C)(=O)=O)C2c2ccccc2)cc1 (stereo not given)	–	–	2.7	–	–	-41	?
Cc1ccc(CSc2nnc(-c3cccs3)n2C)cc1	–	–	–	–	–	·	·
COc1ccccc1-c1c(C)nn2c(N3CCN(c4ccccc4OC)CC3)cc(C)nc12	–	–	–	–	–	·	·

Source: PubChem
